These results are taken from paper PMC3217223 (Bioorganic & Medicinal Chemistry, 2009).

Counter-ions that a name gives are not always drawn.

The test system of test [1] is Punta Toro virus. It is filed as cell-based. Conditions: microscopy and MTS assay.
In test [2] the test system is influenza virus B. In kind it is cell-based, influenza virus B/Hong Kong/5/72. Conditions: influenza virus B (B/Hong Kong/5/72); microscopy and MTS assay.
Test [3] relates to bloodstream form T. brucei (strain 427). Description: T. brucei culturing and drug test. It is filed as cell-based, Trypanosoma brucei. As to conditions: at concentrations up to 5 mg mL^−1. The essentials:
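Parasites were kept at 37 °C in modified Iscove's medium (pH 7.4) and grown for 48 h with a range of test compound concentrations. Cell density at each concentration was counted by hemocytometer and expressed as percent of untreated control growth. Concentrations giving 50% and 90% growth inhibition (IC₅₀, IC₉₀) were determined. Run in triplicate.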

In test [4] the test system is parainfluenza-3 virus. It is filed as cell-based. Conditions: microscopy and MTS assay.
Test [5] concerns influenza virus A/H3N2. In kind it is cell-based, influenza virus A/Hong Kong/7/87 (H3N2). As to conditions: influenza virus A/H3N2 (A/Hong Kong/7/87); microscopy and MTS assay.
The subject of test [6] is Coxsackievirus B4. In kind it is cell-based. As to conditions: microscopy and MTS assay.
The subject of test [7] is vesicular stomatitis virus. It is filed as cell-based.
Test [8] concerns herpes simplex virus type 1. It is filed as cell-based. As to conditions: microscopy and MTS assay.
In test [9] the test system is respiratory syncytial virus. In kind it is cell-based. Conditions: microscopy and MTS assay.
The subject of test [10] is influenza virus A/H1N1. In kind it is cell-based, influenza virus A/Puerto Rico/8/34 (H1N1). Conditions: influenza virus A/H1N1 (A/Puerto Rico/8/34); microscopy and MTS assay.
Test [11] has as its system sindbis virus. It is filed as cell-based. Conditions: microscopy and MTS assay.
Test [12] concerns vaccinia virus. It is filed as cell-based.
In test [13] the test system is herpes simplex virus type 2. It is filed as cell-based. Conditions: microscopy and MTS assay.
Test [14] concerns Reovirus-1. It is filed as cell-based. As to conditions: microscopy and MTS assay.
The test system of test [15] is NMDA receptors. It is filed as cell-based. As to conditions: cerebellar granule neurons, glutamate or NMDA 100 μM + glycine 10 μM.
Test [16] deals with feline coronavirus. It is filed as cell-based. Conditions: microscopy and MTS assay.

Regarding `c1ccc(CNC23CC4CC(CC(C4)O2)C3)cc1` [Compound 2a, N-Benzyl(2-oxaadamant-1-yl)amine hydrochloride], the Antiviral activity result in [1] is reported as “None of the tested compounds displayed activity”; in [2] it was “none of the compounds was found to be active”; in test [4] it was “None of the tested compounds displayed activity”; in test [5] it was “none of the compounds was found to be active”; in test [6], “None of the tested compounds displayed activity”; in [7], “None of the tested compounds displayed activity”. Besides, the Antiviral activity result was “None of the tested compounds displayed activity” in test [8]; “None of the tested compounds displayed activity” in [9]; “none of the compounds was found to be active” in [10]; “None of the tested compounds displayed activity” in test [11]; “None of the tested compounds displayed activity” in [12]; “None of the tested compounds displayed activity” in [13]. Moreover, the Antiviral activity result in test [14] and in test [16] was “None of the tested compounds displayed activity” throughout. The “Trypanocidal activity (in words)” value in test [3] is listed as “no activity”. The “NMDA receptor antagonism (in words)” value in [15] was “inactive”.
For `CNC12CC3CC(CC(C3)O1)C2` [Compound 4, N-Methyl(2-oxaadamant-1-yl)amine hydrochloride], the Antiviral activity entry in [1] was “None of the tested compounds displayed activity”; in [2], “none of the compounds was found to be active”; in [4], “None of the tested compounds displayed activity”; in test [5], “none of the compounds was found to be active”; in [6], “None of the tested compounds displayed activity”; in test [7] it was “None of the tested compounds displayed activity”. Also, the Antiviral activity result in test [8] is listed as “None of the tested compounds displayed activity”; in test [9], “None of the tested compounds displayed activity”; in test [10], “none of the compounds was found to be active”; in [11], “None of the tested compounds displayed activity”; in test [12] it was “None of the tested compounds displayed activity”; in test [13] it was “None of the tested compounds displayed activity”. For the same compound, the Antiviral activity entry in [14] and in test [16] was “None of the tested compounds displayed activity” each time. Besides, the “Trypanocidal activity (in words)” value in test [3] is reported as “no activity”. Also, the “NMDA receptor antagonism (in words)” value in test [15] is “inactive”.
